Screening results (PubChem BioAssay)
Most compounds without a hit are left out; they make up all but 1.2% or so of the library.
Diaphorase inh: diaphorase inhibitors and chemical oxidizers, primary screen, counter-screen for diaphorase-coupled primary assays, biochemical, uHTS, resorufin fluorescence; diaphorase resazurin-to-resorufin fluorescence, NADH, 16 min; bacterial (C. kluyveri) enzyme, not human; actives 0.69% (n = 190,000); inhibition, % at 20 µM;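 active means primary screen inhibition at 20 µM above a set limit, cut at about 50% in these data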;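 further: plate controls were DMSO with full reaction for no effect and wells lacking NADH for full effect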
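Test system: Clostridium kluyveri diaphorase enzyme / Quantity: diaphorase at 0.14 U/mL in enzyme working solution / Incubation: 16-min room-temperature incubation before reading / Benchmarks: NADH-free wells as positive control, DMSO-only neutral wells / Signal: resorufin fluorescence 544/590 nm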
G6PDH counter: L. mesenteroides G6PDH inhibitors, counter-screen for G6PDH-coupled screening assays, biochemical, Leuconostoc mesenteroides enzyme; inhibition, % at 5 µM; Purified L. mesenteroides G6PDH, diaphorase/resazurin coupled fluorescence, 45 min; actives 0.12% (n = 200,000); in the data active means inhibition above about 50%
PfGluPho inh: PfG6PD enzyme inhibitors, primary screen, biochemical, fluorescence intensity, uHTS | inhibition, % at 20 µM | PfGluPho enzyme, NADPH resazurin-diaphorase fluorescence | actives 0.78% (n = 350,000) | glucose-6-phosphate dehydrogenase-6-phosphogluconolactonase (Plasmodium falciparum 3D7);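 active means inhibition reaching at least a set limit at 20 µM in the primary screen, cut at about 59% in these data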;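 further: 0% = DMSO wells with substrate and 100% = DMSO wells lacking glucose-6-phosphate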
HKDC1 inh: HKDC1 hexokinase inhibitors, primary screen, biochemical, fluorescence, uHTS. Q2TB90. recombinant HKDC1, G6PDH/diaphorase resazurin coupled fluorescence. inhibition, % at 20 µM. actives 0.16% (n = 340,000). AID 493160, 2011;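 active means inhibition above about 35% when tested at 20 µM, limit read from the data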;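 further: plate controls were DMSO wells with enzyme for no effect and DMSO wells lacking enzyme for full effect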
Target sequence (Q2TB90 whole entry, looked up): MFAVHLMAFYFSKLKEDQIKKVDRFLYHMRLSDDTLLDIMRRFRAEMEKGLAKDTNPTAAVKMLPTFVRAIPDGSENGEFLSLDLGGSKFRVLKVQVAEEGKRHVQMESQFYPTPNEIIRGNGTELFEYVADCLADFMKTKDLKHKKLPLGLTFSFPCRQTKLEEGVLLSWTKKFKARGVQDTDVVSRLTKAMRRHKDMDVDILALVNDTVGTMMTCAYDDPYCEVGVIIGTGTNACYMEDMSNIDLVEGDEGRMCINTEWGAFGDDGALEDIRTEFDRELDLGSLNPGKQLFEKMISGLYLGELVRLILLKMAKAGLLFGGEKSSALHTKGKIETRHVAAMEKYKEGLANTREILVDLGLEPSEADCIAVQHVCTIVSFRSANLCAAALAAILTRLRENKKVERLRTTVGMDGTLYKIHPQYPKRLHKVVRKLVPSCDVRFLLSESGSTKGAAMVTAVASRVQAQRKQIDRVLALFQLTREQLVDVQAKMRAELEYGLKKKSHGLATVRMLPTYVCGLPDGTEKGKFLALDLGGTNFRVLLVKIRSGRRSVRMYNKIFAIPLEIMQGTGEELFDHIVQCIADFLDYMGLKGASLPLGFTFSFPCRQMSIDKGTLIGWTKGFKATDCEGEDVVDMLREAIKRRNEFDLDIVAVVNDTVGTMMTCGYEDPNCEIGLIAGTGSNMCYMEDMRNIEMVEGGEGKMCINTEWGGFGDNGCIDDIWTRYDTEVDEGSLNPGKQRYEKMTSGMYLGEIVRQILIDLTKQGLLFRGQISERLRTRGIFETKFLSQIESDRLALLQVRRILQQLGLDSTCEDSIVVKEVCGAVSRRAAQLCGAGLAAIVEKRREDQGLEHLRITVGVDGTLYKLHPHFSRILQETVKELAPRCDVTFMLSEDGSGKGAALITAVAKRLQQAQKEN
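Incubation: 90 min at room temperature in dark / Material: recombinant HKDC1 (HK5) hexokinase enzyme, produced in-house / Quantity: enzyme 5 µg/mL final / Compound: one dose of 20 µM, 1% DMSO / Reagent: glucose and ATP substrates / Buffer or medium: Tris pH 8.0 buffer with MgCl2, Tween-20, BSA, BME / Technique: resorufin fluorescence at 613 nm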
PfGluPho conf: PfG6PD inhibitors, hit retest, confirmation, biochemical, fluorescence intensity, single concentration. shares compounds with PfGluPho inh. recombinant PfGluPho, NADPH-diaphorase-resazurin fluorescence. inhibition, % at 20 µM. actives 34% (n = 2,400);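 active means inhibition of at least 50% at 20 µM in any single replicate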;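 further: 0% = DMSO with substrate and 100% = DMSO lacking glucose-6-phosphate substrate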
Diaph ctr 10uM: diaphorase inhibitors and chemical oxidizers, confirmation, counter-screen for P. falciparum G6PD inhibitor project, biochemical, fluorescence intensity, 10 µM NADPH | shares compounds with PfGluPho inh | diaphorase-coupled resazurin reduction, NADPH 10 uM | inhibition, % at 20 µM | actives 39% (n = 820);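 active means average inhibition reaching 50% or more with the compound at 20 µM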;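 further: resorufin red fluorescence formed as diaphorase reduces resazurin using NADPH; 0% = DMSO with enzyme and 100% = DMSO without enzyme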
Diaph ctr 30uM: diaphorase inhibitors and chemical oxidizers, confirmation, counter-screen for P. falciparum G6PD inhibitor project, biochemical, fluorescence intensity, 30 µM NADPH; shares compounds with PfGluPho inh; Diaphorase/resazurin coupled assay, resorufin fluorescence; inhibition, % at 20 µM; actives 29% (n = 820); AID 504863, 2011;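 active means inhibition averaging 50% or more, tested at 20 µM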;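 further: 0% = DMSO with enzyme and 100% = DMSO wells lacking diaphorase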
An asterisk follows results filed as active; . = no result shown.

SMILES | Diaphorase inh | G6PDH counter | PfGluPho inh | HKDC1 inh | PfGluPho conf | others
CCC(=O)OCCNc1cc(Sc2nc3ccccc3[nH]2)c2nonc2c1[N+](=O)[O-] | 31 | -23 | 51 | 8 | .
CCCOc1c(Br)cc(C(=O)OCC(=O)NC(=O)c2cccn2C)cc1OC | . | . | -13 | -3 | .
COc1ccc(CCn2c(NN=C3CCCCC3)nc3c2c(=O)[nH]c(=O)n3C)cc1 | . | . | 106* | 11 | 81* | Diaph ctr 10uM=-8;Diaph ctr 30uM=-5
O=C(CCC(=O)Nc1ccccc1Cl)N/N=C/c1ccccc1 | -2 | 3 | 105* | -5 | 81* | Diaph ctr 10uM=69*;Diaph ctr 30uM=48
CCOc1ccc2c(c1)C(=NNC(=O)c1ccccn1)c1cc(OCC)ccc1-2 | . | . | -3 | -9 | .
Nc1ncnc2c1ncn2[C@@H]1O[C@H](CNS(=O)(=O)c2cc(S(=O)(=O)c3ccccc3)cs2)[C@@H](O)[C@H]1O | . | . | 16 | 2 | .
Cc1ccc2nc(SCC(=O)c3ccc4c(c3)OCO4)[nH]c2c1 | 3 | 1 | 56 | 19 | .
N=C(N)c1ccc(N=Nc2c(O)ccc3c2[nH]c2ccccc23)cc1 | . | . | 78* | 32 | 20
Cc1ccc(-c2nn(C)c(=O)c3ccccc23)cc1CNC(=O)/C=C/c1ccccc1 | -7 | 0 | 77* | 4 | 76* | Diaph ctr 10uM=59*;Diaph ctr 30uM=50
O=C(OCCc1cc2ccccc2c(=O)o1)c1ccco1 | . | . | 14 | -4 | .
CN1c2cccc3cccc(c23)N(C)C1(C)C | 52* | 8 | 71* | 14 | 39
COc1ccc2c(COC(=O)[C@H](C)NS(=O)(=O)c3ccccc3F)cc(=O)oc2c1 | . | . | 22 | -4 | .
Cc1cc(C(=O)Nc2ccc(Cl)cc2)c(C)n1-c1ccccc1 | . | . | 98* | 3 | 11
COc1cc(Cl)ccc1NC(=O)COc1ccccc1C(=O)N1CCN(c2ccc(O)cc2)CC1 | 21 | 6 | 68* | -2 | 42
O=C1S/C(=C\c2ccc(N3CCOCC3)o2)C(=O)N1Cc1c(F)cccc1Cl | 28 | 11 | 75* | -1 | 17
Cc1ccc(-c2nnc(SCC(=O)Nc3cccnc3Cl)n2N)cc1 | . | . | -10 | -8 | .
COc1cccc(NC(=O)c2ccc3c(c2)N(C)CCS3)c1 | . | . | 94* | -1 | 27
O=C(c1nnsc1S(=O)c1ccc(Cl)cc1)N1CCOCC1 (centres undefined) | 3 | 2 | 15 | 2 | .
CC1CN(C(=O)COC(=O)CSc2ccc([N+](=O)[O-])cc2)CC(C)O1 (centres undefined) | . | . | 60* | 0 | -4
CCN(CC)Cc1c(C(=O)N/N=C/c2cccc(OCc3cccc(Cl)c3)c2)nnn1-c1nonc1N | . | . | 38 | 3 | .
COc1ccc(-n2c(NN)nc3sc4c(c3c2=O)CCCC4)cc1 | 11 | 4 | 92* | -1 | 29
COC(=O)c1sccc1S(=O)(=O)Nc1ccc(S(N)(=O)=O)cc1 | . | . | -8 | -4 | .
O=[N+]([O-])c1ccc2nc(-c3ccncc3)[nH]c2c1 | . | . | 35 | 6 | .
O=C(c1ccco1)N1CCN(C(=O)c2cnn(-c3ccc(F)cc3)c2-n2cccc2)CC1 | . | . | -17 | . | .
COc1cccc(CNc2ccc3[nH]c(=O)[nH]c3c2)c1OCc1ccc(F)cc1 | . | . | 112* | 23 | 51* | Diaph ctr 10uM=-9;Diaph ctr 30uM=-1
SMILES | Diaphorase inh | G6PDH counter | PfGluPho inh | HKDC1 inh | PfGluPho conf | others
O=C(Cc1cccs1)Nc1ccc(F)cc1 | . | . | 15 | -4 | .
CSc1ccc(C2Nc3cccc4cccc(c34)N2)cc1 | . | . | 64* | 6 | 7
O=C1COc2ccc(-c3csc(NCCc4ccccc4)n3)cc2N1 | 22 | -2 | 61* | -7 | 9
COc1ccc(CNC(=O)CN2CCN(S(=O)(=O)c3ccccc3)CC2)cc1 | . | . | -13 | 1 | .
O=c1[nH]nc(CNc2ccc(C(F)(F)F)cc2)c2ccccc12 | 10 | 8 | 30 | 7 | .
Cc1nc(N2CCC3(CC2)OCCO3)c2nnn(Cc3ccccc3F)c2n1 | 2 | 17 | 61* | -4 | 31
COc1cc2c(cc1OC)C(=O)C(Br)CC2 (centres undefined) | . | . | 112* | . | 106* | Diaph ctr 10uM=101*;Diaph ctr 30uM=98*
N#Cc1ccc(CC(C(=O)O)N2Cc3ccccc3C2=O)cc1 (centres undefined) | . | . | -5 | -2 | .
O=C(Cn1c2ccc(F)cc2c2nc3n(c(=O)c21)CCS3)Nc1ccc(Cl)cc1F | -8 | 2 | -10 | -4 | .
Cc1[nH]c2ccc(C(=O)Nc3ccncc3)cc2c1C | . | . | 53 | 3 | .
Cc1cc2cc(CN(Cc3ccc4c(c3)OCO4)C(=O)c3ccco3)c(=O)[nH]c2cc1C | 33 | 5 | 82* | 4 | 38
Cc1cc2nc(-c3ccc(SCc4ccc(C(=O)O)cc4)nc3)[nH]c2cc1C | 14 | 9 | 72* | -1 | 30
O=C(Nc1ccc([N+](=O)[O-])cc1Cl)c1cc(Cl)ccc1O | . | . | 94* | 5 | 51* | Diaph ctr 10uM=41;Diaph ctr 30uM=31
CCc1nnc(N/N=C/c2c(C)[nH]c3ccccc23)n1N | 9 | 9 | 60* | 15 | 38
COc1ccc(NC(=O)CCCn2nc(C)c3c(C)n(-c4ccccc4)nc3c2=O)cc1OC | . | . | -3 | -4 | .
CCOc1ccc(/C=C/[N+](=O)[O-])c2ccccc12 | 34 | 33 | 64* | 32 | 10
N#Cc1ccccc1S(=O)(=O)N1CCNS(=O)(=O)c2ccccc21 | . | . | -1 | 4 | .
O=C(Nc1nnc(S(=O)(=O)N2CCCCCC2)s1)c1ccc(Cl)cc1 | . | . | 80* | -2 | 20
O=C(Nc1n[nH]c(=S)s1)c1ccco1 | . | . | 60* | -3 | 37
Cc1ccc(C)c(NC(=O)CN(C)C(=O)c2ccc3[nH]c4c(c3c2)CC(C)CC4)c1 (centres undefined) | . | . | 70* | 1 | 20
O=C(N/N=C/c1cccc(Oc2ccc([N+](=O)[O-])cc2[N+](=O)[O-])c1)c1cncc(Br)c1 | 45 | 12 | 98* | 21 | 69* | Diaph ctr 10uM=69*;Diaph ctr 30uM=58*
O=C(CN1CCN(c2ccc(O)cc2)CC1)Nc1ccc2c(c1)OCCCO2 | . | . | 79* | 1 | 27
COc1ccc(-c2cn3nc(C)c(C)nc3n2)cc1OC | . | . | 6 | 3 | .
Cc1cccc(C)c1OCc1cc(C(=O)N(C)CCc2ccccn2)no1 | . | . | -10 | -7 | .
